Assay results: BindingDB's records for doi:10.1021/acs.jmedchem.8b01912 (Monash University, 2019)

Molecular target: T1, fMet-Leu-Phe receptor (Homo sapiens, UniProt P21462)
T1 sequence (P21462 whole entry): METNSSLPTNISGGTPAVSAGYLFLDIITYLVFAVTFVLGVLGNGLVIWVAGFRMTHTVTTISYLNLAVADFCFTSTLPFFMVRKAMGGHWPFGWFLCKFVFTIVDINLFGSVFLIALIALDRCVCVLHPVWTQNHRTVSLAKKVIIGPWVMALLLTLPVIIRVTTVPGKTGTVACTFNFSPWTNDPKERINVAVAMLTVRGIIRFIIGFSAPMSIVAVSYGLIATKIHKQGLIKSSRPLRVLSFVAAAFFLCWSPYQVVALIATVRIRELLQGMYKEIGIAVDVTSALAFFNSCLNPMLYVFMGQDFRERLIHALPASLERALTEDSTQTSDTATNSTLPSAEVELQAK
Experiment: Biased agonist activity at human FPR1 expressed in FlpIn-CHO cells assessed as intracellular calcium mobilization by Fluo-4-AM dye based fluorescence assay
Summary of the method: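 Agonist transduction coefficients (Log(τ/KA)) for each signaling output estimated with an extension of the Black-Leff operational model. Values normalized to a reference ligand and to Ca2+ mobilization as reference pathway, giving ΔLog(τ/KA) and Log(bias factors). Data are mean ± SEM of 4 independent experiments, each performed in duplicate.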

EC50: 891 nM
Compound: CCCCC(C(=O)Nc1ccc(Cl)cc1)n1nc(C)cc(Cc2ccccc2OC)c1=O (stereo unspecified)
